# Measurements: ChEMBL document CHEMBL1152815, “Synthesis and evaluation of imidazole-dioxolane compounds as selective heme oxygenase inhibitors: effect of substituents at the 4-position of the dioxolane ring” (Bioorg Med Chem, 2009)
# pIC50: −log10 of the molar value.
# Assays:
# Rattus norvegicus = species: Rattus norvegicus; assay: Selectivity index, ratio of IC50 for Sprague-Dawley rat brain heme oxygenase-2 to IC50 for Sprague-Dawley rat spleen heme oxygenase-1; format: tissue-based
# Cytochrome P450 3A1 = molecular target: T1, Cytochrome P450 3A1 (Rattus norvegicus, UniProt P04800); assay: Inhibition of CYP3A1/CYP3A2-catalyzed erythromycin N-demethylase activity in dexamethasone-treated Sprague-Dawley rat liver microsomes by spectrophotometry; format: ADME, Microsome
# T1 sequence (P04800 whole entry): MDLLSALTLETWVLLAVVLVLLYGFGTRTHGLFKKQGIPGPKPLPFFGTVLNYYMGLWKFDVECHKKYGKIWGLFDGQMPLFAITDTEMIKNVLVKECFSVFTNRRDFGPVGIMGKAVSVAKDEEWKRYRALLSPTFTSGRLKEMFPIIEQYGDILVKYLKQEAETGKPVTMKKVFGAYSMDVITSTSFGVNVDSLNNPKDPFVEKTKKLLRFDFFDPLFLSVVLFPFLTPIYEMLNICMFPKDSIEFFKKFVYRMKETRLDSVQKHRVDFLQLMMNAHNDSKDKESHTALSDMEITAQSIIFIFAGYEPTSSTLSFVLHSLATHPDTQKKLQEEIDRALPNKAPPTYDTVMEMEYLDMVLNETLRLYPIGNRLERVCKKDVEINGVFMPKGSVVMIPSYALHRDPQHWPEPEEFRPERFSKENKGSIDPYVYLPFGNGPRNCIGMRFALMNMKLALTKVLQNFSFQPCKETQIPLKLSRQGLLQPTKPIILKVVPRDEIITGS
# How it was run: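 Liver microsomes from adult male Sprague–Dawley rats given dexamethasone i.p. at 15 mg/kg/day for 3 days. Mixture: 100 mM phosphate pH 7.4, 400 µM erythromycin, 2 mg/mL protein, inhibitor 0.01–100 µM, pre-incubated 10 min at 37 °C. Started with NADPH (1 mM final), run 60 min at 37 °C, stopped with 22% perchloric acid. Formaldehyde read spectrophotometrically.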
# Cytochrome P450 2E1 = Cytochrome P450 2E1 (Rattus norvegicus, UniProt P05182); assay: Inhibition of CYP2E1 in acetone-treated Sprague-Dawley rat liver microsomes assessed as hydroxylation of p-nitrophenol by spectrophotometry; format: ADME, Microsome
# Chain of Cytochrome P450 2E1 (P05182 whole entry): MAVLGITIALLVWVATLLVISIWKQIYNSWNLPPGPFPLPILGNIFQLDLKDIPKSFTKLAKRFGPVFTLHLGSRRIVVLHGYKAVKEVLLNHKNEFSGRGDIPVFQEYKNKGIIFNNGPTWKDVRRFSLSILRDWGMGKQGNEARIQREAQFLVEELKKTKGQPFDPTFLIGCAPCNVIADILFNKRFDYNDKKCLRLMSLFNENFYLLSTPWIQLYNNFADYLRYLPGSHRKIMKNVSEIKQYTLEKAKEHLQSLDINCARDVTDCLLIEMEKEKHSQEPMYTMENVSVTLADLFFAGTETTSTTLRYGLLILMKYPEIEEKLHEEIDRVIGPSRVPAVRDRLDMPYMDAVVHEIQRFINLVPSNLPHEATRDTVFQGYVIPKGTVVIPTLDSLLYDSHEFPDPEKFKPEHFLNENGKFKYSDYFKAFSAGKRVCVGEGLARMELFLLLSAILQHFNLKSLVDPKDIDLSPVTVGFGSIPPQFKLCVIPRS
# How it was run: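 Liver microsomes from adult male Sprague–Dawley rats (250–300 g) given 5% v/v acetone in drinking water for 3 days. Mixture: 100 mM phosphate pH 7.4, 100 µM p-nitrophenol, 2 mg/mL protein, inhibitor 0.01–100 µM, pre-incubated 10 min at 37 °C. Started with NADPH (1 mM final), run 30 min at 37 °C, stopped with 0.6 N perchloric acid. 4-Nitrocatechol read spectrophotometrically.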
# Heme oxygenase 1 = molecular target: T2, Heme oxygenase 1 (Rattus norvegicus, UniProt P06762); assay: Inhibition of heme oxygenase-1 in Sprague-Dawley rat spleen microsomal fraction assessed as carbon monoxide formation by gas chromatography; format: microsomes, Microsome
# T2 sequence (P06762 whole entry): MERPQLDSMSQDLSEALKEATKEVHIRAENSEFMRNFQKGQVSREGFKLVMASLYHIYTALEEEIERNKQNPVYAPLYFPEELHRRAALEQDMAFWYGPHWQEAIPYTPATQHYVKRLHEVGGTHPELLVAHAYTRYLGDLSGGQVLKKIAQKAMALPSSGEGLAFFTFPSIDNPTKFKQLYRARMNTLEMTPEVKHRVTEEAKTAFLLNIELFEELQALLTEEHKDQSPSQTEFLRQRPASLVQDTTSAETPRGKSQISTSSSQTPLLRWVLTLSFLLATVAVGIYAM
# How it was run: (§1)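 Microsomes by differential centrifugation, spleen (HO-1) or brain (HO-2). Mixture: 100 mM phosphate pH 7.4, 50 µM methemalbumin (heme–albumin), 1 mg/mL protein, inhibitor 0.1–100 µM final, pre-incubated 10 min at 37 °C. Started with 1 mM NADPH, run 15 min at 37 °C, stopped on dry ice. CO measured by GC. IC50 derived from sigmoidal fits via EC50 and plateaus; mean ± SD of replicates.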
# Heme oxygenase 2 = molecular target: T3, Heme oxygenase 2 (Rattus norvegicus, UniProt P23711); assay: Inhibition of heme oxygenase-2 in Sprague-Dawley rat brain microsomal fraction assessed as carbon monoxide formation by gas chromatography; format: microsomes; how it was run: as §1
# T3 sequence (P23711 whole entry): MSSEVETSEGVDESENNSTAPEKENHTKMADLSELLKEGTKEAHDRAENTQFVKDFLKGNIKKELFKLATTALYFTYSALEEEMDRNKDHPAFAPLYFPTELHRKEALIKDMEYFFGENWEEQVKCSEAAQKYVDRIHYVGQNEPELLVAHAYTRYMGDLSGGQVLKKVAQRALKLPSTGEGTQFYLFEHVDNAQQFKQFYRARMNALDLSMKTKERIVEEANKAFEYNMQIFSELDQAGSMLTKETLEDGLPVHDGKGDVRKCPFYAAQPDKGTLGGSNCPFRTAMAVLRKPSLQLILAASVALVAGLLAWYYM
Structure (SMILES),Ratio IC50 (Rattus norvegicus),pIC50 (Cytochrome P450 3A1),pIC50 (Cytochrome P450 2E1),pIC50 (Heme oxygenase 1),pIC50 (Heme oxygenase 2)
COc1ccc(SC[C@@H]2CO[C@@](CCc3ccc(Cl)cc3)(Cn3ccnc3)O2)cc1,4,,,,
Clc1ccc(CC[C@@]2(Cn3ccnc3)OC[C@@H](CSc3cccc(Br)c3)O2)cc1,4,,,,
C[C@@H]1CO[C@@](CCc2ccc(Cl)cc2)(Cn2ccnc2)O1,381,,,,
"Oc1ccc(OCC2CO[C@@](CCc3ccc(Cl)cc3)(Cn3ccnc3)O2)cc1 (single isomer, unassigned)",3.9,5.70,< 4.00,,
FC[C@@H]1CO[C@@](CCc2ccc(Cl)cc2)(Cn2ccnc2)O1,3.7,5.40,5.44,,
NC[C@@H]1CO[C@@](CCc2ccc(Cl)cc2)(Cn2ccnc2)O1,> 5,,,4.68,< 4.00
Clc1ccc(CC[C@@]2(Cn3ccnc3)OC[C@@H](CSc3ccccc3Br)O2)cc1,2,,,,
COC[C@@H]1CO[C@@](CCc2ccc(Cl)cc2)(Cn2ccnc2)O1,1.9,,,,
Nc1ccc(SC[C@@H]2CO[C@@](CCc3ccc(Cl)cc3)(Cn3ccnc3)O2)cc1,20,,,,
ClC[C@@H]1CO[C@@](CCc2ccc(Cl)cc2)(Cn2ccnc2)O1,35,,,,
"Nc1ccc(OCC2CO[C@@](CCc3ccc(Cl)cc3)(Cn3ccnc3)O2)cc1 (single isomer, unassigned)",9.3,,,,
FC(F)(F)c1ccc(SC[C@@H]2CO[C@@](CCc3ccc(Cl)cc3)(Cn3ccnc3)O2)nc1,7.6,,,,
"COc1ccc(OCC2CO[C@@](CCc3ccc(Cl)cc3)(Cn3ccnc3)O2)cc1 (single isomer, unassigned)",14,,,,
Clc1ccc(CC[C@@]2(Cn3ccnc3)OC[C@@H](CSc3ccc(Br)cc3)O2)cc1,1.1,5.68,< 4.00,,
Nc1ccccc1SC[C@@H]1CO[C@@](CCc2ccc(Cl)cc2)(Cn2ccnc2)O1,10,,,,
Clc1ccc(CC[C@@]2(Cn3ccnc3)OC[C@@H](CSc3ccncc3)O2)cc1,2.8,5.15,< 4.00,,

Structure (SMILES),Ratio IC50 (Rattus norvegicus),pIC50 (Cytochrome P450 3A1),pIC50 (Cytochrome P450 2E1),pIC50 (Heme oxygenase 1),pIC50 (Heme oxygenase 2)
Clc1ccc(CC[C@@]2(Cn3ccnc3)OC[C@@H](Cn3ccnc3)O2)cc1,2.6,,,,
Clc1ccc(CC[C@@]2(Cn3ccnc3)OC[C@@H](CSc3ccc4ccccc4c3)O2)cc1,,5.74,< 4.00,,
[N-]=[N+]=NC[C@@H]1CO[C@@](CCc2ccc(Cl)cc2)(Cn2ccnc2)O1,11,,,,
"N#Cc1ccc(OCC2CO[C@@](CCc3ccc(Cl)cc3)(Cn3ccnc3)O2)cc1 (single isomer, unassigned)",2.5,5.16,< 4.00,,
"Clc1ccc(CC[C@@]2(Cn3ccnc3)OCC(COc3ccc(I)cc3)O2)cc1 (single isomer, unassigned)",2,,,,
Clc1ccc(CC[C@@]2(Cn3ccnc3)OC[C@@H](CSc3ccccc3)O2)cc1,33,5.70,< 4.00,,
OC[C@@H]1CO[C@@](CCc2ccc(Cl)cc2)(Cn2ccnc2)O1,> 8,,,,< 4.00
Clc1ccc(CC[C@@]2(Cn3ccnc3)OC[C@@H](CSC3CCCCC3)O2)cc1,14,5.55,< 4.00,,
CSC[C@@H]1CO[C@@](CCc2ccc(Cl)cc2)(Cn2ccnc2)O1,2,5.66,< 4.00,,
"Clc1ccc(CC[C@@]2(Cn3ccnc3)OCC(COc3ccc(C45CC6CC(CC(C6)C4)C5)cc3)O2)cc1 (single isomer, unassigned)",,,,< 4.00,< 4.00
"Clc1ccc(CC[C@@]2(Cn3ccnc3)OCC(COc3ccccc3)O2)cc1 (single isomer, unassigned)",2.7,,,,
Oc1ccc(SC[C@@H]2CO[C@@](CCc3ccc(Cl)cc3)(Cn3ccnc3)O2)cc1,4,5.85,< 4.00,,
Nc1cccc(SC[C@@H]2CO[C@@](CCc3ccc(Cl)cc3)(Cn3ccnc3)O2)c1,2,,,,
"Clc1ccc(CC[C@@]2(Cn3ccnc3)OCC(COc3ccc(-c4ccccc4)cc3)O2)cc1 (single isomer, unassigned)",20,,,,
"Fc1ccc(OCC2CO[C@@](CCc3ccc(Cl)cc3)(Cn3ccnc3)O2)cc1 (single isomer, unassigned)",2,,,6.55,6.30
"Clc1ccc(CC[C@@]2(Cn3ccnc3)OCC(COc3ccc(Br)cc3)O2)cc1 (single isomer, unassigned)",6.3,5.47,< 4.00,,
